Measurements reported in ChEMBL document CHEMBL4138269, “Dual NAMPT/HDAC Inhibitors as a New Strategy for Multitargeting Antitumor Drug Discovery” (ACS Med Chem Lett, 2018).
Active and inactive are the calls of the source. The calls are words filed in the database; no cut-off is given here.

Experiments:
[1] = target: Histone deacetylase 3/NCoR1 (Homo sapiens, UniProt O15379); assay: Inhibition of human recombinant HDAC3/GST-tagged NCOR1 DAD (397 to 503 residues) expressed in baculovirus expression system after 30 mins by fluorescence assay
Chain of Histone deacetylase 3/NCoR1 (O15379 whole entry, the tested form may be a part): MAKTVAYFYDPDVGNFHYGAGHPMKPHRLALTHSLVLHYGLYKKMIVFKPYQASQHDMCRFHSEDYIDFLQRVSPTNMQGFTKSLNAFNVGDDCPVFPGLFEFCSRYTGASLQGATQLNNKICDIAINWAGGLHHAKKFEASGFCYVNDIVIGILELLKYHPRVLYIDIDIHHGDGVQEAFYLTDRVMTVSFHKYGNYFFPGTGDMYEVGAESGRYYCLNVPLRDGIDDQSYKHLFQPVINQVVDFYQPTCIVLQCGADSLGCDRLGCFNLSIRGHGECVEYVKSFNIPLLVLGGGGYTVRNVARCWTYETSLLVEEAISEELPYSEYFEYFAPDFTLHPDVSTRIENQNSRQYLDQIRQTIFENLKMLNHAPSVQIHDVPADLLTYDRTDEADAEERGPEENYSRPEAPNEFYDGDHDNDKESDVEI
Chain of Histone deacetylase 3/NCoR1 (O75376 whole entry, further chain, the tested form may be a part): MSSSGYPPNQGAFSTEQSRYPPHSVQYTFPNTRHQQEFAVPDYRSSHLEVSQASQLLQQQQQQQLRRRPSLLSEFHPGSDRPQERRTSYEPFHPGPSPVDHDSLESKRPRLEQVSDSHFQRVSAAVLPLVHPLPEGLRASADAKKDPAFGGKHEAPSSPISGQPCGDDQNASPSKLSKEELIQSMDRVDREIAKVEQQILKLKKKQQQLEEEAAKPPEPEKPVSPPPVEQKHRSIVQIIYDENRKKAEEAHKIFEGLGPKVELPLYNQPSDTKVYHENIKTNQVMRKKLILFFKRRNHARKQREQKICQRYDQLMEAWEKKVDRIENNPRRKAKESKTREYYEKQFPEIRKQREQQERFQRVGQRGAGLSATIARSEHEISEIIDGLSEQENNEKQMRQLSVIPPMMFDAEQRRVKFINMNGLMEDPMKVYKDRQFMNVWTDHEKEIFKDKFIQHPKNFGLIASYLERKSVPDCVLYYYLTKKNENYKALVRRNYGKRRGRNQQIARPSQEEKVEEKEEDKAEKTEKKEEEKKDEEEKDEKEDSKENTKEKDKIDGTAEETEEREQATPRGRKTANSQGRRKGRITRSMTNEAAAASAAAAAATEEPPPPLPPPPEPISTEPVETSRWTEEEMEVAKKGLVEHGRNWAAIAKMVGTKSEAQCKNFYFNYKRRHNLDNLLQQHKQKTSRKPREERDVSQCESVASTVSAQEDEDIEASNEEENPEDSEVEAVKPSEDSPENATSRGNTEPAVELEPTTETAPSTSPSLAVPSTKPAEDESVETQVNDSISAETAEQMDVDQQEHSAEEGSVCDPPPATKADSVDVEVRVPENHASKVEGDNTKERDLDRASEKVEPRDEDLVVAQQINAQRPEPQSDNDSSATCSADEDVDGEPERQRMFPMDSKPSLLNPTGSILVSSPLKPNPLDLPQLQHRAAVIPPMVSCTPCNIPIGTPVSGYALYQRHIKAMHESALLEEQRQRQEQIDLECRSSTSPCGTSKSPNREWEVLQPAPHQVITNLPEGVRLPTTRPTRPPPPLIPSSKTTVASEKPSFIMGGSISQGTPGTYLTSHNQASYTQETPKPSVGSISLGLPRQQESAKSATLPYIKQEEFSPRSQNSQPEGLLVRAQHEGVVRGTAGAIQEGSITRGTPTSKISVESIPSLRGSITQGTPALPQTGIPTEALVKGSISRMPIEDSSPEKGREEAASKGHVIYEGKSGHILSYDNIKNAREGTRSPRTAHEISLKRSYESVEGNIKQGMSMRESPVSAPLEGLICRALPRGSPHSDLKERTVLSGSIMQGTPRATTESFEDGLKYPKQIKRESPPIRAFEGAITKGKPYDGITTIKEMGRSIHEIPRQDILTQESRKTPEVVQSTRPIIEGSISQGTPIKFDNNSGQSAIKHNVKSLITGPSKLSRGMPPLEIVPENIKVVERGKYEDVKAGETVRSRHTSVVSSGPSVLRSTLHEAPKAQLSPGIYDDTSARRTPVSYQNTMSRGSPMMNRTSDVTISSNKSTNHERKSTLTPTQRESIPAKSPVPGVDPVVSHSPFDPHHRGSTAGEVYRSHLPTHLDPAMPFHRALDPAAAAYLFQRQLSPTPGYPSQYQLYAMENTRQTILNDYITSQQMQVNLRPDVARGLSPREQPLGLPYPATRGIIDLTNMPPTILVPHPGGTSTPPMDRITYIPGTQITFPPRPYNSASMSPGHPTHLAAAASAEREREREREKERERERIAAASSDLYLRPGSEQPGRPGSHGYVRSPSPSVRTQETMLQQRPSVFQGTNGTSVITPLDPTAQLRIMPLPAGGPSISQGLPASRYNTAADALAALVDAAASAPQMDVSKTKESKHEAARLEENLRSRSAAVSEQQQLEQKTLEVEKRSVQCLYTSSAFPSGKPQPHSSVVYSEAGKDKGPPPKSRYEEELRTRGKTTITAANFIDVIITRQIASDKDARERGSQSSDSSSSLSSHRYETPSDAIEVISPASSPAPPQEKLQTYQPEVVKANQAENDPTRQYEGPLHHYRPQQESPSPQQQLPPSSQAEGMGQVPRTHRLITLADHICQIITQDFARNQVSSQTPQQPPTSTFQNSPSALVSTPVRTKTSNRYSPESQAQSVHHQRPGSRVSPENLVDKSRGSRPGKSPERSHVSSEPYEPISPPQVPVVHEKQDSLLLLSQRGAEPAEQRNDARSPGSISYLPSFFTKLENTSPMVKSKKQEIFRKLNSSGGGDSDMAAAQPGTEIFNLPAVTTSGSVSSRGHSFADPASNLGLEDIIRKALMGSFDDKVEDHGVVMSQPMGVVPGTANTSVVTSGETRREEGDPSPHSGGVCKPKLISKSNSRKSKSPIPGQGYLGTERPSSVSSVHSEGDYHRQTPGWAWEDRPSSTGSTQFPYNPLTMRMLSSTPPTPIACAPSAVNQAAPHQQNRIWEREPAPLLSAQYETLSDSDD

[2] = target: T1, Protein deacetylase HDAC6 (Homo sapiens, UniProt Q9UBN7); assay: Inhibition of recombinant human full length C-terminal flag-tagged HDAC6 expressed in baculovirus infected Sf9 insect cells after 30 mins by fluorescence assay
T1 sequence (Q9UBN7 whole entry): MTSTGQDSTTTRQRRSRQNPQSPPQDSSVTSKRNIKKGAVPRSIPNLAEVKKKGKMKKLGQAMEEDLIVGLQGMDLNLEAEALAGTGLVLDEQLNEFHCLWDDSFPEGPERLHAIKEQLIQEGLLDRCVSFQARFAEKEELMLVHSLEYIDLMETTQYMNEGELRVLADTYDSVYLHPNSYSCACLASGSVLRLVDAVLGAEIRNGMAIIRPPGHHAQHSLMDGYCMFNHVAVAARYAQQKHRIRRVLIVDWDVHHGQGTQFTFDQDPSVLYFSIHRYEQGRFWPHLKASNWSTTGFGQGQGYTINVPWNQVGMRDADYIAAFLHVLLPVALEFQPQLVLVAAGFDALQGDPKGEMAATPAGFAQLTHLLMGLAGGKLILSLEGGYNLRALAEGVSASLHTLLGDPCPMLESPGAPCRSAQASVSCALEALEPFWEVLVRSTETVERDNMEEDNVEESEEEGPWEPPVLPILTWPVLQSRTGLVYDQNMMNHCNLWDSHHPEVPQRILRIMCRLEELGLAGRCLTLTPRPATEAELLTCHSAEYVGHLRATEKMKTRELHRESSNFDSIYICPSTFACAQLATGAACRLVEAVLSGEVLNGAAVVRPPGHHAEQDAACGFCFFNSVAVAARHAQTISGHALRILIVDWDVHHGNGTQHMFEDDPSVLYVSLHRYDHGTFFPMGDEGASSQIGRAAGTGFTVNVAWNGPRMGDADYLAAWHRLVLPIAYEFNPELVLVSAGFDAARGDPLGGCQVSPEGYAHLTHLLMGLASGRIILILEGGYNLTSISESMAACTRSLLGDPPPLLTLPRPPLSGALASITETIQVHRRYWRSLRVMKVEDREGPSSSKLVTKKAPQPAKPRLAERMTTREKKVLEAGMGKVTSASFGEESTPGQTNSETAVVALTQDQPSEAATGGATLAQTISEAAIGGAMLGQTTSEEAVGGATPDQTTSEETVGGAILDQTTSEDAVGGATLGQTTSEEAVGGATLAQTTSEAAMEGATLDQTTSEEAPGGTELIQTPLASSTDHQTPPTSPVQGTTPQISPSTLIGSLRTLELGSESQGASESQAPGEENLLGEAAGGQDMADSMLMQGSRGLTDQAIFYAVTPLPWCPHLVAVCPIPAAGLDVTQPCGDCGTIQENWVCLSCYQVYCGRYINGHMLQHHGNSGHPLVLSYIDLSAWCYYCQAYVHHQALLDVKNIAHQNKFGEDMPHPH

[3] = target: T2, Nicotinamide phosphoribosyltransferase (Homo sapiens, UniProt P43490); assay: Binding affinity to NAMPT in human HCT116 cells assessed as change in melting temperature at 10 uM after 3 hrs by CETSA; format: cell-based
Target sequence in this assay (P43490 whole entry, looked up): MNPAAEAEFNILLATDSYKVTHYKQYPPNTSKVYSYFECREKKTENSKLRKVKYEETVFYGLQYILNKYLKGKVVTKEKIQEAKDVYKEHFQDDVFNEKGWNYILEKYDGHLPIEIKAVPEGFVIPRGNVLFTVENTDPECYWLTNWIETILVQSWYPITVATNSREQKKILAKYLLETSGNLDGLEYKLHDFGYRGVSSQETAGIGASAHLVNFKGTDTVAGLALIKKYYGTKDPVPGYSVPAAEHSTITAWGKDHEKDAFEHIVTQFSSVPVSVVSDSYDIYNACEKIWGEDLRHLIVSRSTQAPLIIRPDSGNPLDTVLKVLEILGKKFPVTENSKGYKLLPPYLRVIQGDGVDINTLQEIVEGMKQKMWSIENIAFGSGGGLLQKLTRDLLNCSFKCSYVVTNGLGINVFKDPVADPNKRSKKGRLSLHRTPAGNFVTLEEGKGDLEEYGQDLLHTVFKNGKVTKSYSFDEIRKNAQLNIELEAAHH

[4] = target: T2, Nicotinamide phosphoribosyltransferase; assay: Inhibition of NAMPT (unknown origin) using NAM as substrate incubated for 5 mins followed by substrate addition measured after 15 mins by fluorometric method
Target sequence in this assay (P43490 whole entry): as the sequence (P43490 whole entry, looked up) above

[5] = target: T3, Histone deacetylase 1 (Homo sapiens, UniProt Q13547); assay: Inhibition of recombinant full length human C-terminal His/flag-tagged HDAC1 expressed in baculovirus infected Sf9 insect cells after 30 mins by fluorescence assay
T3 sequence (Q13547 whole entry): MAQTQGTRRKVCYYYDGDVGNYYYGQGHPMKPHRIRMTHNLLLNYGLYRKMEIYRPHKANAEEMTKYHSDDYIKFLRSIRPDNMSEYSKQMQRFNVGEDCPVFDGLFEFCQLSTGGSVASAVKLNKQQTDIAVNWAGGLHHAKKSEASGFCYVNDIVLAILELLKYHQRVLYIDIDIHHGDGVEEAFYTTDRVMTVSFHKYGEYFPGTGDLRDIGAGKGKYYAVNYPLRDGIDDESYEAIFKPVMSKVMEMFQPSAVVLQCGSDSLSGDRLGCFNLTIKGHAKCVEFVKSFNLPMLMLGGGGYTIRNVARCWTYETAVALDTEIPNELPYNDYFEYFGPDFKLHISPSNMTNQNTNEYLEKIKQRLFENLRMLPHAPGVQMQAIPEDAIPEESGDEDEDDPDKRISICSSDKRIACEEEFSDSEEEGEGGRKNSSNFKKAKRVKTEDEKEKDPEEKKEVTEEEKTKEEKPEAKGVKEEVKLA

[6] = system: HCT-116; assay: cells; format: functional, cell-based; conditions: Homo sapiens, HCT-116, 72 h
[7] = system: A549; assay: cells; format: functional, cell-based; conditions: Homo sapiens, A549, 72 h
[8] = system: HepG2; assay: cells; format: functional, cell-based; conditions: Homo sapiens, HepG2, 72 h
[9] = target: T3, Histone deacetylase 1; assay: Potency index, ratio of SAHA IC50 to compound IC50 for recombinant human full length C-terminal His/flag-tagged HDAC1 expressed in baculovirus infected Sf9 insect cells
[10] = target: Histone deacetylase 2 (Homo sapiens, UniProt Q92769)
[11] = target: Histone deacetylase 4 (Homo sapiens, UniProt P56524); assay: Inhibition of recombinant human N-terminal GST-tagged HDAC4 (612 to end residues) expressed in baculovirus infected Sf9 insect cells after 30 mins by fluorescence assay
Chain of Histone deacetylase 4 (P56524 whole entry): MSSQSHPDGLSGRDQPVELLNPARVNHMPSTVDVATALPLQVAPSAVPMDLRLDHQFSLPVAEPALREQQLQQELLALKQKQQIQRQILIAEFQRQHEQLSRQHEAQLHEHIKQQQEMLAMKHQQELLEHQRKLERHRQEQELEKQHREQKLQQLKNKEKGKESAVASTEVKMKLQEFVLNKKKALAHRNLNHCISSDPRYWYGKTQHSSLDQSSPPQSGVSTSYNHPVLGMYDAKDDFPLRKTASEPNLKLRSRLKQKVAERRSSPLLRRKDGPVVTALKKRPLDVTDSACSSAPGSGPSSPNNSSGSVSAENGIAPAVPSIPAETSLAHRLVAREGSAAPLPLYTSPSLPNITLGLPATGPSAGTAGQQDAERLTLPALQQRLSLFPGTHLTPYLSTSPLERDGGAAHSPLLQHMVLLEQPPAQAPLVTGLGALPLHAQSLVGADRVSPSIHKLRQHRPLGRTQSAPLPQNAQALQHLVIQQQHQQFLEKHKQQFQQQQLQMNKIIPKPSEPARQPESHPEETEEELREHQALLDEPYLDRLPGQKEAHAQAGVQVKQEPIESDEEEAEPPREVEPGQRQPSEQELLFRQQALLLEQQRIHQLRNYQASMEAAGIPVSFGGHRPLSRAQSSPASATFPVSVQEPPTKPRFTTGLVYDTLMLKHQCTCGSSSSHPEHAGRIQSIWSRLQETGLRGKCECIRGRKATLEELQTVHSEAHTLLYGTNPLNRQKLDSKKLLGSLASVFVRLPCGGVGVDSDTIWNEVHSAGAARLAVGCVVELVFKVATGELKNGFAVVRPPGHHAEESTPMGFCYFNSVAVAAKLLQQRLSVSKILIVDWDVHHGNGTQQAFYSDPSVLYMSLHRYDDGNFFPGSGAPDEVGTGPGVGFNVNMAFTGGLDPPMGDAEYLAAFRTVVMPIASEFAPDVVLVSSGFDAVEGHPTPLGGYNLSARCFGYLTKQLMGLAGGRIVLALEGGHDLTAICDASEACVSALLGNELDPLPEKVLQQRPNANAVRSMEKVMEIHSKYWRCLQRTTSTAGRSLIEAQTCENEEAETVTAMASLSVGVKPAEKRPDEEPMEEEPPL

[12] = target: T4, Histone deacetylase 8 (Homo sapiens, UniProt Q9BY41); assay: Inhibition of recombinant human full length C-terminal His-tagged HDAC8 expressed in baculovirus infected Sf9 insect cells after 30 mins by fluorescence assay
T4 sequence (Q9BY41 whole entry): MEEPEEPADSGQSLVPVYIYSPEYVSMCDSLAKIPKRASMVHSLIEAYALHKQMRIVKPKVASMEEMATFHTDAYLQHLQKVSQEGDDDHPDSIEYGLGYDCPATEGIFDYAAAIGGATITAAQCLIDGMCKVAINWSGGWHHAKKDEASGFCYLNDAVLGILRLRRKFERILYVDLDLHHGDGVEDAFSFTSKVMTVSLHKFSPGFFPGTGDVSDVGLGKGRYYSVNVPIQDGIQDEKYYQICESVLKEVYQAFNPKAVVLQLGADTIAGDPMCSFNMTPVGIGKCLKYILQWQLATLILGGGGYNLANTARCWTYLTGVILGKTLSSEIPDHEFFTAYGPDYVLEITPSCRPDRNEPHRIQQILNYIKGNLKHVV

[13] = target: T5, Histone deacetylase (Homo sapiens) (UniProt Q13547+O15379+Q9UBN7+Q92769+Q9UQL6+Q8WUI4+Q9BY41+Q96DB2+P56524+Q9UKV0+Q969S8); assay: Inhibition of HDAC in human HCT116 cells assessed as increase in acetyl-histone H3 level at 1 to 5 uM after 24 hrs by Western blot analysis; format: cell-based
How it was run: (§1)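 HCT116 cells were treated for 24 h at 1 μM and 5 μM. Acetylated histone H3 and acetylated histone H4 were detected by Western blot.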

[14] = target: T5, Histone deacetylase (Homo sapiens); assay: Inhibition of HDAC in human HCT116 cells assessed as increase in acetyl-histone H4 level at 1 to 5 uM after 24 hrs by Western blot analysis; format: cell-based; how it was run: as §1
[15] = target: T2, Nicotinamide phosphoribosyltransferase; assay: Inhibition of NAMPT in human HCT116 cells assessed as decrease in cellular NAD+ level after 24 hrs by MTT dye based spectrophotometric analysis; format: cell-based
How it was run: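 HCT116 cells were exposed to a concentration series for 24 h. Cellular NAD+ level was measured and concentration–response curves were fitted.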
Target sequence in this assay (P43490 whole entry, looked up): as the sequence (P43490 whole entry, looked up) above

[16] = system: HCT-116; assay: animal or person; format: functional, Homo sapiens; conditions: Mus musculus, HCT-116, ip, 72 h, read-out: TGI
[17] = system: Mus musculus; assay: Toxicity in BALB/C nude mouse xenografted with human HCT116 cells assessed as body weight loss at 25 mg/kg, ip bid administered for 21 consecutive days measured every 3 days; format: organism-based; conditions: in vivo, 72 h
How it was run: (§2)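 HCT116 tumour xenografts were grown in nude mice. Agents were given ip twice daily for 21 consecutive days. Tumour growth and body weight were followed. Tumour growth inhibition (TGI) and relative increment ratio (T/C) were derived. Data are mean ± standard deviation, compared with the control group by Student's t test.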

[18] = system: HCT-116; assay: Antitumor activity against human HCT116 cells xenografted in BALB/C nude mouse assessed as tumor growth inhibition at 15 mg/kg, ip bid administered for 21 consecutive days measured every 3 days; format: functional; conditions: HCT-116, ip, 72 h, read-out: TGI; how it was run: as §2
[19] = system: Mus musculus; assay: Toxicity in BALB/C nude mouse xenografted with human HCT116 cells assessed as body weight loss at 15 mg/kg, ip bid administered for 21 consecutive days measured every 3 days; format: organism-based; conditions: in vivo, 72 h; how it was run: as §2

IC50 [4] [nM]	IC50 [5] [nM]	IC50 [6] [µM]	IC50 [7] [µM]	IC50 [8] [µM]	SMILES	other results
15	2	30	5.2	24	CC(C)CCN(CCCCCCC(=O)NO)c1ncc(C(=O)NCCCn2ccnc2)s1	IC50 [1]: 0.67 nM; IC50 [2]: 0.64 nM; ΔTm [3]: 3.01 °C; Ratio IC50 [9]: 10; IC50 [10]: 6.8 nM; IC50 [11]: 12 µM; IC50 [12]: 204 nM; inhibition [13]: Dose-dependent effect; inhibition [14]: Dose-dependent effect; inhibition [15]: Active; inhibition in vivo at 25 mg/kg [16]: 42%; Activity [17]: Non-Toxic
7	100	19	54	30	O=C(CCCCCN(Cc1ccc(F)cc1)c1ncc(C(=O)NCCCn2ccnc2)s1)NO	
18	44	63	6.6	26	O=C(CCCCCCCN(Cc1ccc(F)cc1)c1ncc(C(=O)NCCCn2ccnc2)s1)NO	
			3.7		O=C(/C=C/c1cccnc1)NCCCCC1CCN(C(=O)c2ccccc2)CC1 [DAPORINAD]	inhibition in vivo at 15 mg/kg [18]: 39%; Activity [19]: Non-Toxic
20	60	85	13	106	CC(C)CCN(CCCCCC(=O)NO)c1ncc(C(=O)NCCCn2ccnc2)s1	
220	36	12	19	7	CC(C)CCN(CCCCCCC(=O)NO)c1ncc(C(=O)NCc2cccnc2)s1	
					O=C(CCCCCCC(=O)Nc1ccccc1)NO [VORINOSTAT]	Activity [17]: Non-Toxic
19	36	9.7	9.7	9.4	O=C(CCCCCCN(Cc1ccc(F)cc1)c1ncc(C(=O)NCCCn2ccnc2)s1)NO	IC50 [1]: 4.1 nM; IC50 [2]: 6.2 nM; ΔTm [3]: 7.36 °C; IC50 [10]: 33 nM; IC50 [11]: 21 µM; IC50 [12]: 351 nM; inhibition [13]: Dose-dependent effect; inhibition [14]: Dose-dependent effect; inhibition [15]: Active
14	91	83	2.7	13	O=C(/C=C/c1ccc(CN(Cc2ccc(F)cc2)c2ncc(C(=O)NCCCn3ccnc3)s2)cc1)NO	
14	46	99	7.3	79	O=C(NO)c1ccc(CN(Cc2ccc(F)cc2)c2ncc(C(=O)NCCCn3ccnc3)s2)cc1	
470	95	17	22	14	O=C(CCCCCCN(Cc1ccc(F)cc1)c1ncc(C(=O)NCc2cccnc2)s1)NO	
